# Results published in ChEMBL document CHEMBL3621102, “Structure-activity study of quinazoline derivatives leading to the discovery of potent EGFR-T790M inhibitors” (Eur J Med Chem, 2015).
# Calls of active or inactive are those of the source. No cut-off for these calls is given here.
# Experiments:
# [1] = molecular target: Epidermal growth factor receptor (Homo sapiens, UniProt P00533); experiment: Inhibition of EGFR (unknown origin) by ELISA method
# NCI-H1975 [2] = experiment: Antiproliferative activity against human NCI-H1975 cells assessed as growth inhibition; type: functional
# Outline: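 NCI-H1975 cells were grown in RPMI with 1 mM sodium pyruvate, 10% FBS and 1% penicillin-streptomycin, under humidified 5% CO₂ at 37 °C. Growth inhibition was read as GI₅₀.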
# NCI-H1975 [3] = experiment: Antitumor activity against human NCI-H1975 cells xenografted in BALB/c mouse assessed as tumor growth inhibition at 4 mg/kg po, qd for 21 days; type: functional, organism-based
# Outline: (§1)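 Athymic mice received 2 × 10⁶ tumour cells subcutaneously in the right flank. At 100–300 mm³ they were randomised to control and treatment groups (n = 6); controls received vehicle alone. Tumour volume = length × width²/2 and RTV = Vt/V0.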
# Mus musculus [4] = experiment: Toxicity in NCI-H1975 xenografted BALB/c mouse assessed as body weight loss at 4 mg/kg po, qd for 21 days; type: organism-based; details: in vivo, 504 h
# Outline: (§2)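 Athymic mice bearing subcutaneous right-flank xenografts (2 × 10⁶ cells, dosed at 100–300 mm³; n = 6 per group; vehicle controls). Health was observed daily and body weight measured on indicated days. Body weight change (%) = (Wt/W0 − 1) × 100 against predosing weight, given as group mean ± SEM.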
# Mus musculus [5] = experiment: Toxicity in NCI-H1975 xenografted BALB/c mouse assessed as induction of weakness at 4 mg/kg po, qd for 21 days; type: organism-based; details: in vivo, 504 h; outline: as §2
# Mus musculus [6] = experiment: Toxicity in NCI-H1975 xenografted BALB/c mouse assessed as induction of lethargy at 4 mg/kg po, qd for 21 days; type: organism-based; details: in vivo, 504 h; outline: as §2
# Mus musculus [7] = experiment: Toxicity in NCI-H1975 xenografted BALB/c mouse assessed as induction of eye disease at 4 mg/kg po, qd for 21 days; type: organism-based; details: in vivo, 504 h; outline: as §2
# Mus musculus [8] = experiment: Toxicity in NCI-H1975 xenografted BALB/c mouse assessed as induction of exfoliative skin disorder at 4 mg/kg po, qd for 21 days; type: organism-based; details: in vivo, 504 h; outline: as §2
# [9] = Toxicity in NCI-H1975 xenografted BALB/c mouse assessed as induction of mouse mortality at 4 mg/kg po, qd for 9 days; type: organism-based; details: in vivo
# Outline: (§3)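 Athymic mice received 2 × 10⁶ NCI-H1975 cells subcutaneously in the right flank. When tumours reached 100–300 mm³, mice were randomised into control and treatment groups (n = 6 per group), and controls got vehicle alone. Health was checked daily, and body weight and tumour size were measured on set days during treatment.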
# NCI-H1975 [10] = experiment: Antitumor activity against human NCI-H1975 cells xenografted in BALB/c mouse assessed as tumor growth inhibition at 8 mg/kg po, qd for 21 days; type: functional, organism-based; outline: as §1
# Mus musculus [11] = experiment: Toxicity in NCI-H1975 xenografted BALB/c mouse assessed as body weight loss at 8 mg/kg po, qd for 21 days; type: organism-based; details: in vivo, 504 h; outline: as §2
# Mus musculus [12] = experiment: Toxicity in NCI-H1975 xenografted BALB/c mouse assessed as induction of weakness at 8 mg/kg po, qd for 21 days; type: organism-based; details: in vivo, 504 h; outline: as §2
# Mus musculus [13] = experiment: Toxicity in NCI-H1975 xenografted BALB/c mouse assessed as induction of lethargy at 8 mg/kg po, qd for 21 days; type: organism-based; details: in vivo, 504 h; outline: as §2
# Mus musculus [14] = experiment: Toxicity in NCI-H1975 xenografted BALB/c mouse assessed as induction of eye disease at 8 mg/kg po, qd for 21 days; type: organism-based; details: in vivo, 504 h; outline: as §2
# Mus musculus [15] = experiment: Toxicity in NCI-H1975 xenografted BALB/c mouse assessed as induction of exfoliative skin disorder at 8 mg/kg po, qd for 21 days; type: organism-based; details: in vivo, 504 h; outline: as §2
# [16] = Toxicity in NCI-H1975 xenografted BALB/c mouse assessed as induction of mouse mortality at 8 mg/kg po, qd for 9 days; type: organism-based; details: in vivo; outline: as §3
# Mus musculus [17] = experiment: Toxicity in NCI-H1975 xenografted BALB/c mouse assessed as body weight change at 13 mg/kg po, qd for 21 days; type: organism-based; details: in vivo, 504 h; outline: as §2
# Mus musculus [18] = experiment: Toxicity in NCI-H1975 xenografted BALB/c mouse assessed as induction of eye diseases at 13 mg/kg po, qd for 21 days; type: organism-based; details: in vivo, 504 h; outline: as §2
# A-431 [19] = experiment: Antitumor activity against human A431 cells xenografted in BALB/c mouse assessed as tumor growth inhibition at 5 mg/kg po, qd for 18 days; type: functional, organism-based; outline: as §1
# HCC827 = experiment: Antitumor activity against human HCC827 cells xenografted in BALB/c mouse assessed as tumor growth inhibition at 5 mg/kg po, qd for 12 days; type: functional, organism-based; outline: as §1
# A-431 [20] = experiment: Antitumor activity against human A431 cells xenografted in BALB/c mouse assessed as tumor growth inhibition at 10 mg/kg po, qd for 18 days; type: functional, organism-based; outline: as §1
# Mus musculus [21] = experiment: Toxicity in human A431 cells xenografted BALB/c mouse assessed as body weight loss at 5 and 10 mg/kg po, qd for 18 days; type: organism-based, A-431; details: in vivo, 432 h; outline: as §2
# [22] = AUC (0 to 24 hrs) in Sprague-Dawley rat at 1 mg/kg, iv by LC/MS/MS method; type: ADME, organism-based; design: time < 24 hr, dose 1 mg/kg, route intravenous; details: in vivo
# Outline: (§4)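 Male Sprague-Dawley rats (n = 3) dosed once at 1 mg/kg iv via tail vein, or once at 5 mg/kg by oral gavage, using the same formulation. Serial blood samples were taken over 24 h. Plasma levels were measured by LC/MS/MS (C18 column, 10 mM ammonium formate-0.1% formic acid water/methanol 10/90, ESI positive). Parameters were derived by noncompartmental analysis.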
# [23] = AUC (0 to infinity) in Sprague-Dawley rat at 1 mg/kg, iv by LC/MS/MS method; type: ADME, organism-based; design: dose 1 mg/kg, time infinity, route intravenous; details: in vivo; outline: as §4
# [24] = Mean residence time in Sprague-Dawley rat at 1 mg/kg, iv incubated for 24 hrs by LC/MS/MS method; type: ADME, organism-based; details: in vivo; outline: as §4
# [25] = Elimination half-life in Sprague-Dawley rat at 1 mg/kg, iv incubated for 24 hrs by LC/MS/MS method; type: ADME, organism-based; details: in vivo, read-out: beta t1/2 (converted); outline: as §4
# [26] = Clearance in Sprague-Dawley rat at 1 mg/kg, iv incubated for 24 hrs by LC/MS/MS method; type: ADME, organism-based; details: in vivo; outline: as §4
# [27] = Apparent volume of distribution in Sprague-Dawley rat at 1 mg/kg, iv incubated for 24 hrs by LC/MS/MS method; type: ADME, organism-based; details: in vivo, read-out: Vd(app); outline: as §4
# [28] = Bioavailability in Sprague-Dawley rat at 1 mg/kg, iv incubated for 24 hrs by LC/MS/MS method; type: ADME, organism-based; details: in vivo; outline: as §4
# Mus musculus [29] = experiment: Toxicity in NCI-H1975 xenografted BALB/c mouse assessed as induction of exfoliative skin disorders at 13 mg/kg po, qd for 21 days; type: organism-based; details: in vivo, 504 h; outline: as §2
# Mus musculus [30] = experiment: Toxicity in NCI-H1975 xenografted BALB/c mouse assessed as induction of eye diseases at 20 mg/kg po, qd for 21 days; type: organism-based; details: in vivo, 504 h; outline: as §2
# Mus musculus [31] = experiment: Toxicity in NCI-H1975 xenografted BALB/c mouse assessed as induction of exfoliative skin disorders at 20 mg/kg po, qd for 21 days; type: organism-based; details: in vivo, 504 h; outline: as §2
# Mus musculus [32] = experiment: Toxicity in human HCC827 cells xenografted BALB/c mouse assessed as body weight loss at 5 mg/kg po, qd for 12 days; type: organism-based; details: in vivo, 288 h; outline: as §2
# Mus musculus [33] = experiment: Toxicity in human A431 cells xenografted BALB/c mouse assessed as induction of exfoliative skin disorders at 5 and 10 mg/kg po, qd for 18 days; type: organism-based, A-431; details: in vivo, 432 h; outline: as §2
# Mus musculus [34] = experiment: Toxicity in human A431 cells xenografted BALB/c mouse assessed as induction of eye diseases at 5 and 10 mg/kg po, qd for 18 days; type: organism-based, A-431; details: in vivo, 432 h; outline: as §2
# Mus musculus [35] = experiment: Toxicity in human HCC827 cells xenografted BALB/c mouse assessed as induction of eye disease at 5 mg/kg po, qd for 12 days; type: organism-based; details: in vivo, 288 h; outline: as §2
# Mus musculus [36] = experiment: Toxicity in human HCC827 cells xenografted BALB/c mouse assessed as induction of exfoliative skin disorders at 5 mg/kg po, qd for 12 days; type: organism-based; details: in vivo, 288 h; outline: as §2
# NCI-H1975 [37] = experiment: Antitumor activity against human NCI-H1975 cells xenografted in BALB/c mouse assessed as tumor growth inhibition at 13 mg/kg po, qd for 21 days; type: functional, organism-based; outline: as §1
# Mus musculus [38] = experiment: Toxicity in NCI-H1975 xenografted BALB/c mouse assessed as body weight loss at 10 mg/kg po, qd for 21 days; type: organism-based; details: in vivo, 504 h; outline: as §2
# Mus musculus [39] = experiment: Toxicity in NCI-H1975 xenografted BALB/c mouse at 10 mg/kg po, qd for 7 days measured after drug cessation; type: organism-based; details: in vivo, 168 h; outline: as §2
# [40] = Toxicity in NCI-H1975 xenografted BALB/c mouse assessed as induction of mouse mortality at 10 mg/kg po, qd for days; type: organism-based; details: in vivo; outline: as §3
# Chain of Epidermal growth factor receptor (P00533 whole entry): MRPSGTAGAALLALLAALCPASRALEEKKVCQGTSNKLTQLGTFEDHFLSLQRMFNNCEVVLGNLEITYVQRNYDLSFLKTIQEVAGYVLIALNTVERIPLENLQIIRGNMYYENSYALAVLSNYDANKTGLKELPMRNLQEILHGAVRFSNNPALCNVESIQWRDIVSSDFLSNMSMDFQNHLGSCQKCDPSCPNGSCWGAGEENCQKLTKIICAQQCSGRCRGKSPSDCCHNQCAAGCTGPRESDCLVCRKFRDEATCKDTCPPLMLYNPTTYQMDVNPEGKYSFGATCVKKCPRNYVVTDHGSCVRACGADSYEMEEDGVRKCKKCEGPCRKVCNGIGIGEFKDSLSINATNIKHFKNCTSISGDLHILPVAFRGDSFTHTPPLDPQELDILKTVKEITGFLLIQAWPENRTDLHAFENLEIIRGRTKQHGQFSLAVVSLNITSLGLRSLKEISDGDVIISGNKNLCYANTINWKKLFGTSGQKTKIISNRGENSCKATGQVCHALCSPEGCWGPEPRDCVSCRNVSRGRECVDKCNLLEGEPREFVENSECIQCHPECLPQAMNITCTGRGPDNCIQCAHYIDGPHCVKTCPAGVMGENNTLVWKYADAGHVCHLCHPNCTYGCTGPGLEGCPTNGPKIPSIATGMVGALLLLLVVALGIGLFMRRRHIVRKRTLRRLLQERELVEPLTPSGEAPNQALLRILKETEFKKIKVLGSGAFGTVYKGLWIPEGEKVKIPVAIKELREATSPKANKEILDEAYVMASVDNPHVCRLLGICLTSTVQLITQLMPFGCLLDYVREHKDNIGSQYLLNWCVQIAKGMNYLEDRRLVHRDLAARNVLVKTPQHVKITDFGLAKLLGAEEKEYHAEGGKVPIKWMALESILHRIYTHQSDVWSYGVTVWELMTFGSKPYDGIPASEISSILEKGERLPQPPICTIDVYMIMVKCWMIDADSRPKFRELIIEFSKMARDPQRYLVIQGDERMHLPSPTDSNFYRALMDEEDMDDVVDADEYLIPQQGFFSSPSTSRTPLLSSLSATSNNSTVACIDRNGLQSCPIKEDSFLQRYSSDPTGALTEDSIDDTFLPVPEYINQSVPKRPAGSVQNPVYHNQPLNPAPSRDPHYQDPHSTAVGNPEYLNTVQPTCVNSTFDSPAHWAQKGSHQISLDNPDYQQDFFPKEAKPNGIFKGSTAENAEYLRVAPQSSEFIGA
smiles,measurement,setting,value
CCOc1cc2ncnc(Nc3ccc(F)c(Cl)c3)c2cc1NC(=O)/C=C/CNC1CC1,IC50,[1],0.9 nM
same,GI50,NCI-H1975 [2],11.6 nM
same,TGI,NCI-H1975 [3],Active
same,Activity,Mus musculus [4],Toxic
same,Activity,Mus musculus [5],Toxic
same,Activity,Mus musculus [6],Toxic
same,Activity,Mus musculus [7],Toxic
same,Activity,Mus musculus [8],Toxic
same,mortality at 216 h,[9],> 50%
COc1cc2ncnc(Nc3ccc(F)c(Cl)c3)c2cc1NC(=O)/C=C/CNC1CC1,IC50,[1],2.1 nM
same,GI50,NCI-H1975 [2],11.2 nM
same,TGI,NCI-H1975 [10],Active
same,Activity,Mus musculus [11],Toxic
same,Activity,Mus musculus [12],Toxic
same,Activity,Mus musculus [13],Toxic
same,Activity,Mus musculus [14],Toxic
same,Activity,Mus musculus [15],Toxic
same,mortality at 216 h,[16],> 50%
O=C(/C=C/CNC1CC1)Nc1cc2c(Nc3ccc(F)c(Cl)c3)ncnc2cc1O[C@H]1CCOC1,IC50,[1],6.5 nM
same,GI50,NCI-H1975 [2],10.2 nM
same,Activity,Mus musculus [17],Non-toxic
same,Activity,Mus musculus [18],Non-toxic
same,TGI,A-431 [19],inactive
same,TGI,HCC827,Active
same,TGI,A-431 [20],Active
same,Activity,Mus musculus [21],Non-toxic
same,AUC(0-t) at 24 h,[22],660 ng·h/mL
same,AUC(0-inf),[23],662 ng·h/mL
same,MRT,[24],3.88 h
same,half-life,[25],3.15 h
same,clearance,[26],25.7 mL/min/kg
same,Vd,[27],3.82 L/kg
same,bioavailability,[28],83.5%
same,Activity,Mus musculus [29],Non-toxic
same,Activity,Mus musculus [30],Non-toxic
same,Activity,Mus musculus [31],Non-toxic
same,Activity,Mus musculus [32],Non-toxic
same,Activity,Mus musculus [33],Non-toxic
same,Activity,Mus musculus [34],Non-toxic
same,Activity,Mus musculus [35],Non-toxic
same,Activity,Mus musculus [36],Non-toxic
same,TGI,NCI-H1975 [37],Active
C#Cc1cccc(Nc2ncnc3cc(OCC)c(NC(=O)/C=C/CNC4CC4)cc23)c1,IC50,[1],4.2 nM
same,GI50,NCI-H1975 [2],16.5 nM
same,Activity,Mus musculus [38],Toxic
same,Activity,Mus musculus [39],Non-toxic
same,mortality,[40],> 50%
